Laboratory results published in PubChem BioAssay AID488898 (Broad Institute, 2010).
Inconclusive results are not listed. Activity calls are given as the source filed them.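 Rule for the calls: active = fitted half-maximal caspase rise reached at or below ten times the top valid dose; inconclusive = flat fit between 30 and 70 percent, or poor fit; inactive = the rest.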

Assays:
[1] = apoptosis induction, Bax/Bak-deficient fibroblasts – cell-based, mouse embryonic fibroblasts, dry powder, counter-screen for Bcl2-A1 inhibitor project, dose response (AID 488898); conditions: Bax/Bak-/- MEF caspase activation, CaspaseGlo luminescence, 3 h
In short: (§1)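 Assay system: Bax/Bak double-knockout mouse embryonic fibroblasts, counterscreen cell line / Quantity: 2500 cells/well / Buffer or medium: RPMI-1640 growth medium with 10% FBS / Doses: pin-transferred compound / Times: 3 h compound exposure (37 °C), then 1 h RT detection / Signal: Caspase-Glo luminescent readout / Evaluation: caspase activation as toxicity or off-target flag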

[2] = tested on: Bax/Bak-/- MEF caspase activation, CaspaseGlo luminescence, 3 h; assay: as above
In short: as §1

SMILES	caspase activation ([1]; at 150 µM (top of the series))	other results
Cc1c(CCOC(=O)c2ccc(N3CCOCC3)c([N+](=O)[O-])c2)sc[n+]1CC#N	0.688% (inactive)	–
COc1cc(/C=C(/C#N)c2nc3ccccc3[nH]2)ccc1OCC(=O)Nc1ccccc1C(C)C	1.27% (inactive)	–
COc1ccc(N(C(=O)CCl)C(C(=O)NCCc2ccccc2)c2cccs2)cc1Cl (centres undefined)	–	AC50 [2]: 24.9 µM
Cc1cccc(NC(=O)/C(C#N)=C/c2cn(CC(=O)NCc3ccco3)c3ccccc23)c1	–	AC50 [2]: 4.78 µM
Cc1c(C=O)c(C=O)c(C)n1Cc1ccccc1	1.17% (inactive)	–
CC(=O)N[C@H]1[C@H](O[C@H]2CC[C@@]3(C)C(CC[C@]4(C)C3CC=C3[C@@H]5CC(C)(C)CC[C@]5(C(=O)OC5OCC(O)C(O)C5O)C(O)C[C@]34C)C2(C)C)O[C@H](COC2OCC(O)C(OC3OCC(O)C(O)C3O)C2O)[C@@H](O[C@@H]2O[C@@H](C)[C@H](O)[C@@H](O)[C@H]2O[C@@H]2O[C@@H](C)[C@H](O)[C@@H](O)[C@H]2O)[C@@H]1O (some centres undefined)	–	caspase activation ([1]; at 135 µM (top of the series)): -0.158% (inactive)
Nc1nc(F)nc2c1ncn2[C@@H]1O[C@H](CO)[C@@H](O)[C@H]1O	-0.0553% (inactive)	–
CCc1nnc(NC(=O)c2nc(S(=O)(=O)Cc3ccccc3)ncc2Cl)s1	-0.106% (inactive)	–
O=C(Oc1cccc(/C=N/Nc2nc(Nc3ccccc3)nc(N3CCOCC3)n2)c1)c1ccco1	0.146% (inactive)	–
Cc1cccc(CS(=O)(=O)c2ncc(Cl)c(C(=O)Nc3nnc(C(C)C)s3)n2)c1	-0.163% (inactive)	–
CC(C)(C)n1nc(-c2ccc(Cl)cc2)c2c(N)ncnc21	2.79% (inactive)	–
Cc1ccc(CS(=O)(=O)c2ncc(Cl)c(C(=O)Nc3nnc(C(C)C)s3)n2)cc1	-0.479% (inactive)	–
C=C1[C@@H](C)[C@H]2[C@H](Cc3ccccc3)NC(=O)[C@]23OC(=O)/C=C\[C@H](O)CCC[C@@H](C)C/C=C/[C@H]3[C@@H]1O	0.116% (inactive)	–
C/C1=C/C(=O)O[C@@H]2C[C@@H](CC[C@H](C)/C=C\CC1)O[C@@](O)(C1CSC(=O)N1)C2 (some centres undefined)	1.16% (inactive)	–
C=C1[C@@H](C)[C@H]2[C@H](Cc3ccccc3)NC(=O)[C@]23[C@H](OC(C)=O)/C=C/[C@](C)(O)C(=O)[C@@H](C)C/C=C/[C@H]3[C@@H]1O	0.127% (inactive)	–
Cc1cc(C(=O)CCl)c(C)n1CCc1ccc(Cl)cc1	–	AC50 [2]: 13.3 µM
O=C(CCl)N=c1sccn1Cc1ccccc1Cl	0.854% (inactive)	–
CCOC(=O)CSC1=N/C(=C/c2ccc(-n3cncn3)cc2)C(=O)N1C(C)=O	-0.0192% (inactive)	–
Cn1c(=NC(=O)CCl)sc2ccccc21	0.685% (inactive)	–
COc1cccc(C(=O)C(C#N)=C(SC)SC)c1	0.208% (inactive)	–
CCSc1nnc(NC(=O)c2nc(S(=O)(=O)Cc3ccc(F)cc3)ncc2Cl)s1	-0.717% (inactive)	–
CC(=O)OC(C)(C)/C=C/C(=O)[C@](C)(O)C1[C@H](O)C[C@@]2(C)C3CC=C4C(C[C@H](O)C(=O)C4(C)C)[C@]3(C)C(=O)C[C@]12C (some centres undefined)	0.556% (inactive)	–
CCc1cc2c(=O)c(-c3cnn(-c4ccccc4)c3)c(C)oc2cc1OCC(=O)Nc1cccc(C)c1	0.45% (inactive)	–
Cc1ccc(Sc2c([N+](=O)[O-])c(=O)n(C)c3ccccc23)cc1	1% (inactive)	–
